Experimental data as given in ChEMBL document CHEMBL1154977, “Antiproliferative activity of novel benzo[b][1,6]naphthyridines in human solid tumor cell lines” (Bioorg Med Chem Lett, 2010).

Columns and labels:
Ishikawa = assay: Growth inhibition of human Ishikawa cells after 48 hrs by sulforhodamine B assay; type: functional
In short: (§1)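 Human solid tumor cells were exposed to drug for 48 h. Growth was measured by sulforhodamine B staining, and results were expressed as GI₅₀ (50% growth inhibition).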

HeLa = assay: Growth inhibition of human HeLa cells after 48 hrs by sulforhodamine B assay; type: functional; in short: as §1
WiDr = assay: Growth inhibition of human WiDr cells after 48 hrs by sulforhodamine B assay; type: functional; in short: as §1
T47D = assay: Growth inhibition of human T47D cells after 48 hrs by sulforhodamine B assay; type: functional; in short: as §1
SW1573 = assay: Growth inhibition of human SW1573 cells after 48 hrs by sulforhodamine B assay; type: functional; settings: SW1573, 48 h; in short: as §1
Nakaseomyces nivariensis = assay: Antifungal activity against Candida nivariensis 5937-63 after 48 hrs by broth microdilution method; type: functional, organism-based; settings: 5937-63, 48 h
In short: (§2)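 Candida strains were grown on nutrient agar at 35–37 °C for 24 h and suspended in normal saline at 1.0–5.0 × 10³ cfu mL⁻¹, matched to a 0.5 McFarland standard. Broth microdilution was run in RPMI 1640 buffered with MOPS, with growth and sterility controls. Plates were incubated at 35–37 °C in a moist dark chamber, shaken, and read for optical density at 490 nm after 48 h.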

Staphylococcus aureus [1] = assay: Antibacterial activity against epidemic methicillin-resistant Staphylococcus aureus 16 after 24 hrs by broth microdilution method; type: functional, organism-based; settings: Staphylococcus aureus, 16, 24 h
In short: (§3)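 Bacteria grown on nutrient agar at 35–37 °C for 24 h, then suspended in normal saline to approximately 5.0 × 10⁵ cfu mL⁻¹, matched to 0.5 McFarland. Broth microdilution in Mueller Hinton broth with growth and sterility controls. Incubated at 35–37 °C in a moist dark chamber, shaken, and optical density read at 630 nm after 24 h.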

Staphylococcus aureus [2] = assay: Antibacterial activity against Staphylococcus aureus ATCC 29213 after 24 hrs by broth microdilution method; type: functional, organism-based; settings: ATCC 29213, 24 h; in short: as §3
Staphylococcus aureus [3] = assay: Antibacterial activity against Staphylococcus aureus ATCC 25923 after 24 hrs by broth microdilution method; type: functional, organism-based; settings: ATCC 25923, 24 h; in short: as §3
Escherichia coli [4] = assay: Antibacterial activity against Escherichia coli ATCC 35218 after 24 hrs by broth microdilution method; type: functional, organism-based; settings: ATCC 35218, 24 h
In short: (§4)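 Bacteria were grown on nutrient agar at 35–37 °C for 24 h and suspended in normal saline at about 5.0 × 10⁵ cfu mL⁻¹, matched to a 0.5 McFarland standard. Broth microdilution was run in Mueller Hinton broth with growth and sterility controls. Plates were incubated at 35–37 °C in a moist dark chamber, shaken, and read for optical density at 630 nm after 24 h.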

Staphylococcus aureus [5] = assay: Antibacterial activity against Staphylococcus aureus NRS 107 after 24 hrs by broth microdilution method; type: functional, organism-based; settings: NRS 107, 24 h; in short: as §3
Enterococcus faecalis = assay: Antibacterial activity against Enterococcus faecalis ATCC 29212 after 24 hrs by broth microdilution method; type: functional, organism-based; settings: ATCC 29212, 24 h; in short: as §4
Escherichia coli [6] = assay: Antibacterial activity against Escherichia coli ATCC 25922 after 24 hrs by broth microdilution method; type: functional, organism-based; settings: ATCC 25922, 24 h; in short: as §4
Pseudomonas aeruginosa = assay: Antibacterial activity against Pseudomonas aeruginosa ATCC 27853 after 24 hrs by broth microdilution method; type: functional, organism-based; settings: ATCC 27853, 24 h; in short: as §4
Pichia kudriavzevii = assay: Antifungal activity against Candida krusei ATCC 6258 after 48 hrs by broth microdilution method; type: functional, organism-based; settings: ATCC 6258, 48 h; in short: as §2
Klebsiella oxytoca = assay: Antibacterial activity against Klebsiella oxytoca ATCC 700324 after 24 hrs by broth microdilution method; type: functional, organism-based; settings: ATCC 700324, 24 h
Candida parapsilosis = assay: Antifungal activity against Candida parapsilosis ATCC 22019 after 48 hrs by broth microdilution method; type: functional, organism-based; settings: Lodderomyces parapsilosis, ATCC 22019, 48 h; in short: as §2
Nakaseomyces glabratus = assay: Antifungal activity against Candida glabrata ATCC 90030 after 48 hrs by broth microdilution method; type: functional, organism-based; settings: ATCC 90030, 48 h; in short: as §2
Klebsiella pneumoniae = assay: Antibacterial activity against Klebsiella pneumoniae ATCC 700603 after 24 hrs by broth microdilution method; type: functional, organism-based; settings: ATCC 700603, 24 h; in short: as §4
Candida albicans = assay: Antifungal activity against Candida albicans ATCC 90028 after 48 hrs by broth microdilution method; type: functional, organism-based; settings: ATCC 90028, 48 h; in short: as §2

| Structure (SMILES) | GI50 (Ishikawa) | GI50 (HeLa) | GI50 (WiDr) | GI50 (T47D) | GI50 (SW1573) | IC50 (Nakaseomyces nivariensis) | IC50 (Staphylococcus aureus [1]) | IC50 (Staphylococcus aureus [2]) | IC50 (Staphylococcus aureus [3]) | IC50 (Escherichia coli [4]) | IC50 (Staphylococcus aureus [5]) | IC50 (Enterococcus faecalis) | IC50 (Escherichia coli [6]) | IC50 (Pseudomonas aeruginosa) | IC50 (Pichia kudriavzevii) | IC50 (Klebsiella oxytoca) | IC50 (Candida parapsilosis) | IC50 (Nakaseomyces glabratus) | IC50 (Klebsiella pneumoniae) | IC50 (Candida albicans) |
| --- | --- | --- | --- | --- | --- | --- | --- | --- | --- | --- | --- | --- | --- | --- | --- | --- | --- | --- | --- | --- |
| ClC(Cl)(Cl)C1c2cc3ccccc3nc2C=C(c2ccccc2)N1Cc1ccccc1 (stereo not given) | 15 µM | 27 µM | 46 µM | 71 µM | 5.1 µM |  |  |  |  |  |  |  |  |  |  |  |  |  |  |  |
| CCCCN1C(c2ccccc2)=Cc2nc3ccccc3cc2C1C(Cl)(Cl)Cl (stereo not given) | 3.1 µM | 6.1 µM | 16 µM | 15 µM | 6.5 µM |  |  |  |  |  |  |  |  |  |  |  |  |  |  |  |
| COC1OC(c2ccccc2)=Cc2nc3ccccc3cc21 (stereo not given) | > 100 µM | > 100 µM | > 100 µM | > 100 µM | > 100 µM | > 100 µM | > 100 µM | 29 µM | > 100 µM | > 100 µM | > 100 µM | > 100 µM | > 100 µM | > 100 µM | > 100 µM | > 100 µM | > 100 µM | > 100 µM | > 100 µM | > 100 µM |
| ClC(Cl)(Cl)C1c2cc3ccccc3nc2C=C(c2ccccc2)N1CCc1ccccc1 (stereo not given) | 25 µM | 38 µM | 57 µM | 60 µM | 5.5 µM |  |  |  |  |  |  |  |  |  |  |  |  |  |  |  |
| C=CCN1C(c2ccccc2)=Cc2nc3ccccc3cc2C1C(Cl)(Cl)Cl (stereo not given) | 31 µM | 32 µM | 42 µM | 48 µM | 46 µM |  |  |  |  |  |  |  |  |  |  |  |  |  |  |  |
| CCOc1ccc(CCN2C(c3ccccc3)=Cc3nc4ccccc4cc3C2C(Cl)(Cl)Cl)cc1OCC (stereo not given) | 4.1 µM | 5.6 µM | 37 µM | 54 µM | 4.3 µM |  |  |  |  |  |  |  |  |  |  |  |  |  |  |  |
| CCOC1OC(c2ccccc2)=Cc2nc3ccccc3cc21 (stereo not given) | > 100 µM | > 100 µM | > 100 µM | > 100 µM | > 100 µM | 16 µM | 17 µM | 23 µM | 20 µM | 27 µM | 24 µM | 25 µM | 20 µM | 22 µM | 4.5 µM | 63 µM | 20 µM | 18 µM | 56 µM | 20 µM |
| ClC(Cl)(Cl)C1c2cc3ccccc3nc2C=C(c2ccccc2)N1CCN1CCOCC1 (stereo not given) | 17 µM | 6.5 µM | 20 µM | 26 µM | 31 µM |  |  |  |  |  |  |  |  |  |  |  |  |  |  |  |
